Test results reported in ChEMBL document CHEMBL5712908, “A genome-wide RNAi screen reveals essential therapeutic targets of breast cancer stem cells” (2019).
The source made the active and inactive calls. No cut-off for these calls is given here.

What was measured:
Proteasome [1] = assay: Inhibition of proteasome in human SUM149 cells assessed as K-score by measuring ALDHbr cells by LSR2 cytometer; settings: condition breast cancer
Summary of the method: (§1)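 Breast cancer lines exposed continuously for 72 h in adherent culture to a range of doses centred on the MTS-derived IC50 (72 h MTS, absorbance 540 nm). ALDHbr fraction measured by ALDEFLUOR flow cytometry (LSR2) with DEAB control. K-score = linear regression coefficient between untreated condition and the log10 dose at which ALDHbr proportion changes by 50% versus control.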

Proteasome [2] = assay: Inhibition of proteasome in human MDA-MB-436 cells assessed as K-score by measuring ALDHbr cells by LSR2 cytometer; settings: condition breast cancer; summary of the method: as §1
Proteasome [3] = assay: Inhibition of proteasome in human BrCa-MZ-01 cells assessed as K-score by measuring ALDHbr cells by LSR2 cytometer; settings: condition breast cancer; summary of the method: as §1
Proteasome [4] = assay: Inhibition of proteasome in human S68 cells assessed as K-score by measuring ALDHbr cells by LSR2 cytometer; settings: condition breast cancer; summary of the method: as §1
Proteasome [5] = assay: Inhibition of proteasome in human SUM159 cells assessed as K-score by measuring ALDHbr cells by LSR2 cytometer; settings: condition breast cancer; summary of the method: as §1
SUM149PT [6] = assay: Anticancer activity against human SUM149 cells assessed as ALDHbr cells by LSR2 cytometer (reference value: 6.8%); type: functional
Summary of the method: (§2)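 Cells continuously exposed to drug for 72 h in adherent culture; single-cell suspensions stained with ALDEFLUOR kit and ALDH-high population measured by flow cytometry (LSR2) against a DEAB control. Residual ALDHbr proportion reported (n = 8), mean ± SD, Student's t-test.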

[7] = molecular target: Histone-lysine N-methyltransferase EZH2 (Homo sapiens) (UniProt Q15910); assay: Inhibition of EZH2 in human SUM159 cells assessed as increase in ALDHbr cells by LSR2 cytometer (reference value: 4.8%); type: cell-based; parameters: scale not given: the % may be the effect or the level left; settings: dose 0.0 µM
Summary of the method: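 SUM159 cells exposed continuously for 72 h in adherent culture to graded doses centred on the IC50. ALDHbr proportion measured by ALDEFLUOR flow cytometry (LSR2) with DEAB as negative control; n = 10.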

[8] = molecular target: T1, Splicing factor 3B subunit 2 (Homo sapiens) (UniProt Q13435); assay: Inhibition of SF3B2 in human BrCa-MZ-01 cells assessed as K-score by measuring ALDHbr cells by LSR2 cytometer; type: cell-based
T1 sequence (whole entry): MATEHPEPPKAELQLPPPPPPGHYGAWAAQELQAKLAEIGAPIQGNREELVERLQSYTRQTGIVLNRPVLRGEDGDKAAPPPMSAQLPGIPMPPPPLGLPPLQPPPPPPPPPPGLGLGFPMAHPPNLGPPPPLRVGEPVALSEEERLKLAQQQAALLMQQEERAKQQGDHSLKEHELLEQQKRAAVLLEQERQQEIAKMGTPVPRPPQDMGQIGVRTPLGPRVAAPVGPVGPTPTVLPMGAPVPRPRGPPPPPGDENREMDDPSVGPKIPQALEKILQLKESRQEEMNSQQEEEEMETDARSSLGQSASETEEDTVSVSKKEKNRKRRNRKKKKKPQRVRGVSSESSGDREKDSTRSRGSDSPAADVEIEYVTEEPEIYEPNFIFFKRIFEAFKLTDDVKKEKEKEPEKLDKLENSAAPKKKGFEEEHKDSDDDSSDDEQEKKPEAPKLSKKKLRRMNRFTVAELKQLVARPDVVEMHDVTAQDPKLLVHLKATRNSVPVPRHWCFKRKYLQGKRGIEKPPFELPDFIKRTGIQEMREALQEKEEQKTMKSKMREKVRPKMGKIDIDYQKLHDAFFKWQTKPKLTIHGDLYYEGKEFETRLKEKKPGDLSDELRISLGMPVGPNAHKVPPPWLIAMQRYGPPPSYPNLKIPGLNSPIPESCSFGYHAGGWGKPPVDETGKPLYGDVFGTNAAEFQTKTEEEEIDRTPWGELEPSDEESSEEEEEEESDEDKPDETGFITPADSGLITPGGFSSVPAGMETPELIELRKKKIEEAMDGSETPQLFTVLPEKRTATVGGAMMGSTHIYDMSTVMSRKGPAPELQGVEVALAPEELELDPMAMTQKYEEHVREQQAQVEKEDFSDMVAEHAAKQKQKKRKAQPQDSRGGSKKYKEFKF
Summary of the method: (§3)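 Cell lines exposed for 72 h in adherent culture to a range of concentrations centred on the MTS-derived IC50. ALDHbr proportion measured by ALDEFLUOR flow cytometry (LSR2). K-score is the linear regression coefficient, on log10-transformed doses, between the untreated condition and the dose predicted to give a 50% decrease or increase in ALDHbr proportion versus control.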

[9] = molecular target: T1, Splicing factor 3B subunit 2 (Homo sapiens); assay: Inhibition of SF3B2 in human MDA-MB-436 cells assessed as K-score by measuring ALDHbr cells by LSR2 cytometer; type: cell-based; summary of the method: as §3
[10] = molecular target: T1, Splicing factor 3B subunit 2 (Homo sapiens); assay: Inhibition of SF3B2 in human SUM159 cells assessed as K-score by measuring ALDHbr cells by LSR2 cytometer; type: cell-based; summary of the method: as §3
[11] = molecular target: T1, Splicing factor 3B subunit 2 (Homo sapiens); assay: Inhibition of SF3B2 in human SUM149 cells assessed as K-score by measuring ALDHbr cells by LSR2 cytometer; type: cell-based; summary of the method: as §3
[12] = molecular target: T1, Splicing factor 3B subunit 2 (Homo sapiens); assay: Inhibition of SF3B2 in human S68 cells assessed as K-score by measuring ALDHbr cells by LSR2 cytometer; type: cell-based; summary of the method: as §3
SUM-159-PT [13] = assay: Anticancer activity against human SUM159 cells assessed as decrease in primary tumor sphere formation incubated for 72 hrs by Extreme limiting dilution analysis; type: functional, cell-based
Summary of the method: (§4)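 Cells drug-treated in adherent culture for 72 h, then plated as single cells in ultra-low attachment 96-well plates in serum-free mammary epithelium basal medium. Plating at 25/10/5/3/2/1 cells per well, 18–36 wells per condition. Wells with ≥1 sphere after 10 days scored positive. Secondary spheres were made by dissociating primary spheres. Frequency by ELDA; n = 4; pairwise chi-square test.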

SUM-159-PT [14] = assay: Anticancer activity against human SUM159 cells assessed as decrease in secondary tumor sphere formation incubated for 72 hrs by Extreme limiting dilution analysis; type: functional, cell-based; summary of the method: as §4
[15] = molecular target: Runt-related transcription factor 1 (Homo sapiens) (UniProt Q01196); assay: Inhibition of RUNX1 in human MDA-MB-436 cells assessed as K-score by measuring ALDHbr cells by LSR2 cytometer; type: cell-based; summary of the method: as §3
[16] = molecular target: Runt-related transcription factor 1 (Homo sapiens) (UniProt Q01196); assay: Inhibition of RUNX1 in human BrCa-MZ-01 cells assessed as K-score by measuring ALDHbr cells by LSR2 cytometer; type: cell-based; summary of the method: as §3
[17] = molecular target: Runt-related transcription factor 1 (Homo sapiens) (UniProt Q01196); assay: Inhibition of RUNX1 in human SUM159 cells assessed as K-score by measuring ALDHbr cells by LSR2 cytometer; type: cell-based; summary of the method: as §3
[18] = molecular target: Runt-related transcription factor 1 (Homo sapiens) (UniProt Q01196); assay: Inhibition of RUNX1 in human S68 cells assessed as K-score by measuring ALDHbr cells by LSR2 cytometer; type: cell-based; summary of the method: as §3
[19] = molecular target: Runt-related transcription factor 1 (Homo sapiens) (UniProt Q01196); assay: Inhibition of RUNX1 in human SUM149 cells assessed as K-score by measuring ALDHbr cells by LSR2 cytometer; type: cell-based; summary of the method: as §3
SUM149PT [20] = assay: Anticancer activity against human SUM149 cells assessed as decrease primary tumor sphere formation at 2 nM incubated for 72 hrs by Extreme limiting dilution analysis; type: functional, cell-based
Summary of the method: (§5)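 Cells given drug (2 nM when combined with other agents) for 72 h in adherent culture, then plated as single cells in ultra-low attachment 96-well plates in serum-free mammary epithelium basal medium at 25/10/5/3/2/1 cells per well (18–36 wells per condition). Wells holding ≥1 sphere at 10 days scored positive. Sphere-forming frequency by extreme limiting dilution analysis, pairwise chi-square, n = 4.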

SUM-159-PT [21] = assay: Anticancer activity against human SUM159 cells assessed as decrease primary tumor sphere formation at 2 nM incubated for 72 hrs by Extreme limiting dilution analysis; type: functional, cell-based; summary of the method: as §5
SUM149PT [22] = assay: Anticancer activity against human SUM149 cells assessed as decrease in ALDHbr cells at 2 nM by LSR2 cytometer analysis; type: functional, cell-based; summary of the method: as §2
SUM-159-PT [23] = assay: Anticancer activity against human SUM159 cells assessed as decrease in ALDHbr cells at 2 nM by LSR2 cytometer analysis; type: functional, cell-based; summary of the method: as §2

Chain of Runt-related transcription factor 1 (Homo sapiens) (Q01196 whole entry): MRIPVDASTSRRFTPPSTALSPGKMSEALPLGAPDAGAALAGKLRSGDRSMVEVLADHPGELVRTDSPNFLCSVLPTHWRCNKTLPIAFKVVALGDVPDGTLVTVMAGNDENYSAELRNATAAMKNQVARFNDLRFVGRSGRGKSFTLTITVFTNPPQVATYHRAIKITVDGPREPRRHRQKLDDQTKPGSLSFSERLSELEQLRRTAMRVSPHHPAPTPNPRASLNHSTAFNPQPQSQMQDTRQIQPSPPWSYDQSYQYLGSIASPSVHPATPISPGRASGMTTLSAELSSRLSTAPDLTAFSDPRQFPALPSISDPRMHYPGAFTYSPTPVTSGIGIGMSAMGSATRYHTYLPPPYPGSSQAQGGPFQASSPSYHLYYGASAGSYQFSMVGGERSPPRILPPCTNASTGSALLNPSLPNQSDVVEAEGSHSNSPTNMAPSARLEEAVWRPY
Chain of Histone-lysine N-methyltransferase EZH2 (Homo sapiens) (Q15910 whole entry, looked up): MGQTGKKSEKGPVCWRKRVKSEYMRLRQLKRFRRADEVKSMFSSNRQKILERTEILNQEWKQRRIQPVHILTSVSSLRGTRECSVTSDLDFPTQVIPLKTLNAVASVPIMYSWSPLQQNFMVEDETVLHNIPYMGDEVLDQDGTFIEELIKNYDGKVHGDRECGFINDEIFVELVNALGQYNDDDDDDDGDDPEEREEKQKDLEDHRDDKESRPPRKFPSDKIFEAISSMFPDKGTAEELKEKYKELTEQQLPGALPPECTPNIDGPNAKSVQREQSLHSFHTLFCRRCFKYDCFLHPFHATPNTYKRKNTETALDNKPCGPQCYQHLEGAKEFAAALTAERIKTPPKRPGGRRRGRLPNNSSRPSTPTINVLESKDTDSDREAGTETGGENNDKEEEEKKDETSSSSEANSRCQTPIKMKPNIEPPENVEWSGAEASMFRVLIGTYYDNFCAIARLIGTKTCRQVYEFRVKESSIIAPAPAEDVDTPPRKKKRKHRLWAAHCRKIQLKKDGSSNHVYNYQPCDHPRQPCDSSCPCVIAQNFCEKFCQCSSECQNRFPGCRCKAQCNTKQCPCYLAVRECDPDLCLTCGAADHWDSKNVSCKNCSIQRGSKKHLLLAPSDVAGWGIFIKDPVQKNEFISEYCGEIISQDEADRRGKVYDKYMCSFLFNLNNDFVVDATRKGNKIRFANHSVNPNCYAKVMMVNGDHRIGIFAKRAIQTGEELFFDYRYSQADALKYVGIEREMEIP

CC(C)C[C@H](NC(=O)[C@H](Cc1ccccc1)NC(=O)c1cnccn1)B(O)O [BORTEZOMIB]
Activity (Proteasome [1]): -0.11
Activity (Proteasome [2]): -0.06
Activity (Proteasome [3]): -0.07
Activity (Proteasome [4]): -0.14
Activity (Proteasome [5]): 0.07

CCN(CC)c1ccc(C=O)cc1
Activity (SUM149PT [6]): 0.3%
Activity [7]: 0.2%

CO[C@]1(C)C[C@@]2(CO2)[C@H](O)[C@@H](/C=C/C(C)=C/C[C@@H]2O[C@H](C)[C@H](NC(=O)/C=C\[C@H](C)OC(C)=O)C[C@@H]2C)O1
Activity [8]: 0.05
Activity [9]: -0.15
Activity [10]: 0.25
Activity [11]: -0.19
Activity [12]: -0.16

CC#C[C@]1(O)CC[C@H]2[C@@H]3CCC4=CC(=O)CCC4=C3[C@@H](c3ccc(N(C)C)cc3)C[C@@]21C
Activity (SUM-159-PT [13]): Active
Activity (SUM-159-PT [14]): Active

O=C1CN=C(c2ccc[nH]2)c2cc(Cl)ccc2N1
Activity [15]: 0
Activity [16]: -0.04
Activity [17]: 0.09
Activity [18]: -0.07
Activity [19]: -0.04

CC(=O)O[C@@]12CO[C@@H]1C[C@H](O)[C@@]1(C)C(=O)[C@H](O)C3=C(C)[C@@H](OC(=O)[C@H](O)[C@@H](NC(=O)OC(C)(C)C)c4ccccc4)C[C@@](O)([C@@H](OC(=O)c4ccccc4)[C@H]21)C3(C)C
Activity (SUM149PT [20]): inactive
Activity (SUM-159-PT [21]): inactive
Activity (SUM149PT [22]): inactive
Activity (SUM-159-PT [23]): inactive
